What was measured:
Format in all cases: binding
[1] = molecular target: T1, TRβ-SRC2-2 interaction (hTRβ LBD, SRC2-2 Texas Red peptide) (Homo sapiens, UniProt P10828); assay: TRβ-SRC2-2 fluorescence polarization qHTS; conditions: six concentrations up to 92 μM; FP inhibition
T1 sequence (P10828 209-461): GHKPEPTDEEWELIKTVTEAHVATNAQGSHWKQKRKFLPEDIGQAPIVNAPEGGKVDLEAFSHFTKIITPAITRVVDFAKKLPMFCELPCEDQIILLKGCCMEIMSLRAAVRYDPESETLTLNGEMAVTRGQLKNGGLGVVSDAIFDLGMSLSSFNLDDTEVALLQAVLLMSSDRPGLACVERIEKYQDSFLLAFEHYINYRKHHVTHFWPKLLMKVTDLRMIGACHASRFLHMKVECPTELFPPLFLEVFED

[2] = molecular target: T2, TRβ-SRC2-2 interaction (hTRβ LBD, SRC2-2 fluorescein peptide) (Homo sapiens, UniProt P10828); conditions: confirmation, independent samples, fluorescein fluoroprobe
T2 sequence (P10828 209-461): T1 sequence (P10828 209-461)
Method in brief: (§1)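 Talon-purified TRβ (eluted with T3), 0.6 uM, with 20 nM SRC2-2 peptide carrying an N-terminal Texas Red or fluorescein label, in pH 7.4 Tris buffer with 1 µM T3 and 4% DMSO. Test compound was given as 10 three-fold dilutions, top 130 µM, then incubated 3 h at ambient temperature. Polarization was read at 555/632 nm (Texas Red) or 480/535 nm (fluorescein). mP was normalized to DMSO wells with and without TRβ, and concentration-response curves were fitted.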

[3] = molecular target: T1, TRβ-SRC2-2 interaction (hTRβ LBD, SRC2-2 Texas Red peptide); conditions: confirmation, independent samples, Texas Red fluoroprobe
Method in brief: as §1

SMILES | activity in the qHTS (active/inactive) [1] | IC50 [2] [µM] | IC50 [3] [µM]
COc1cc(C(=O)OCC(=O)NC(=O)C2CCCCC2)ccc1OC(F)F [MLS000517502-01] | loss of the activity |  | 
CC(CCc1ccccc1)NC(=O)COC(=O)c1ccc(S(C)(=O)=O)c([N+](=O)[O-])c1 (stereo not shown) [MLS001003365-01] | active |  | 
Cc1ccccc1NC(=O)COC(=O)c1ccc(S(C)(=O)=O)c([N+](=O)[O-])c1 [MLS001017631-01] | inactive |  | 
CS(=O)(=O)c1ccc(C(=O)OCc2nnc(-c3ccc(Cl)cc3)o2)cc1[N+](=O)[O-] [MLS001003284-01] | inactive |  | 
CN1CC[C@@]2(C)c3cc(O)ccc3N(C)[C@H]2O1 [geneseroline] |  | > 30 | > 30
CS(=O)(=O)c1ccc(C(=O)OCC(=O)NC23CC4CC(CC(C4)C2)C3)cc1[N+](=O)[O-] [MLS000389544-01] | active |  | 
O=C(COC(=O)c1ccncc1)NC(=O)C1CCCCC1 [MLS000565662-01] | loss of the activity |  | 
CS(=O)(=O)c1ccc(C(=O)OCC(=O)NC(=O)C2CCCCC2)cc1[N+](=O)[O-] [MLS000517530-01] | active |  | 
CS(=O)(=O)c1ccc(C(=O)OCc2nnc(-c3ccccc3)o2)cc1[N+](=O)[O-] [MLS001010708-01] | inactive |  | 
O=C(COC(=O)c1ccc(Cl)cc1O)NC(=O)C1CCCCC1 [MLS000776485-01] | loss of the activity |  | 
CS(=O)(=O)c1ccc(C(=O)OCC(=O)NC2CCS(=O)(=O)C2)cc1[N+](=O)[O-] (stereo not shown) [MLS000336487-01] | inactive |  | 
CC(=O)c1cccc(NC(=O)COC(=O)c2ccc(S(C)(=O)=O)c([N+](=O)[O-])c2)c1 [MLS000517219-01] | inactive |  | 
